The source made the active and inactive calls. The rule behind the calls is not given here.
Tests used:
[1] = target: D(2) dopamine receptor (Homo sapiens) (UniProt P14416); test: (§1) Negative allosteric modulation of recombinant human D2L receptor expressed in Flp-In CHO cells assessed as inhibition of dopamine-induced reduction in forskolin stimulated cAMP accumulation preincubated for 30 mins followed by forskolin stimulation and measured after 30 mins by BRET assay; assay type: functional, cell-based
Chain of D(2) dopamine receptor (Homo sapiens) (P14416 whole entry): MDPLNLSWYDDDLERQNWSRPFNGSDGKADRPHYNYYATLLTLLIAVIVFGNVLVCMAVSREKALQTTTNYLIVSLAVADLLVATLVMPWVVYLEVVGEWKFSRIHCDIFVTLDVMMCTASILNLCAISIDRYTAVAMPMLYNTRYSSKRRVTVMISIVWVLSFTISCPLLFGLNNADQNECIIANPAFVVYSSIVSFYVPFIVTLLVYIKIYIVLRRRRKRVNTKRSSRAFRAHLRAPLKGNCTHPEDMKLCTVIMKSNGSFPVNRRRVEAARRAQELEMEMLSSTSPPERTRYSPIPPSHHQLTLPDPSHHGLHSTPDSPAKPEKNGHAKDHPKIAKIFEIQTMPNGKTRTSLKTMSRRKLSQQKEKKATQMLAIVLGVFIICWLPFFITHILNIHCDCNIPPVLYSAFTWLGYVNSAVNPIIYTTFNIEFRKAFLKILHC

Homo sapiens = organism: Homo sapiens; test: Selectivity ratio of Kb for recombinant D3 receptor (unknown origin) expressed in Flp-In CHO cell membranes to Kb for recombinant human D2L receptor expressed in Flp-In CHO cell membranes; assay type: cell-based
[2] = target: D(2) dopamine receptor (Homo sapiens) (UniProt P14416); test: Displacement of [3H]Raclopride from recombinant human D2L receptor expressed in Flp-In CHO cell membranes after 2 to 3 hrs by microbeta counting method
Outline: (§2)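 hD2LR FlpIn CHO membrane homogenate (15 µg protein) was co-incubated with 0.5 nM [3H]raclopride and test compound at 10^-3 to 10^-7 M (half-log dilutions from DMSO stock, in duplicate). Incubation was 2-3 h at 25 °C in HEPES buffer, pH 7.4. Nonspecific binding was defined with 10 µM haloperidol. Filtration was followed by scintillation counting. KB and cooperativity α were obtained from an allosteric ternary complex model.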

[3] = target: D(3) dopamine receptor (Homo sapiens) (UniProt P35462); test: Displacement of [3H]Raclopride from recombinant D3 receptor (unknown origin) expressed in Flp-In CHO cell membranes after 2 to 3 hrs by microbeta counting method
Chain of D(3) dopamine receptor (Homo sapiens) (P35462 whole entry): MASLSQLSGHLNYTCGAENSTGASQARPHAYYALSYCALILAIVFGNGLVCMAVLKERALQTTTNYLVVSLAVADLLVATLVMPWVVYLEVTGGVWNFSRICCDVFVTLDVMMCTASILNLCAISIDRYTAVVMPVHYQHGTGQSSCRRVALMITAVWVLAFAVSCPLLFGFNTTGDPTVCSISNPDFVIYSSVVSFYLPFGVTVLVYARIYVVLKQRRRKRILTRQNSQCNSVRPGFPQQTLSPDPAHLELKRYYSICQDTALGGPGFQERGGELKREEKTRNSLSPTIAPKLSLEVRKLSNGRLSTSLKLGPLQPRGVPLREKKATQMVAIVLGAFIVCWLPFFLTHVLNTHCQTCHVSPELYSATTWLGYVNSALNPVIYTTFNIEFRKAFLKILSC
Outline: (§3)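 In FlpIn CHO membranes expressing hD3R, compound was tested for displacement of [3H]raclopride in equilibrium binding. Competition curves were fitted with an allosteric ternary complex model to give KB and the net cooperativity factor with [3H]raclopride. Data are at least three independent experiments in duplicate.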

[4] = target: D(2) dopamine receptor (Homo sapiens) (UniProt P14416); test: as §1, with “accumulation by measuring modulation of dopamine efficacy” for “accumulation”; assay type: functional, cell-based
[5] = target: D(2) dopamine receptor (Homo sapiens) (UniProt P14416); test: as §1, with “accumulation by measuring co-operativity factor” for “accumulation”; assay type: functional, cell-based
[6] = target: D(2) dopamine receptor (Homo sapiens) (UniProt P14416); test: as §1, with “accumulation by measuring co-operativity factor up to 100 uM” for “accumulation”; assay type: functional, cell-based
[7] = target: D(2) dopamine receptor (Homo sapiens) (UniProt P14416); test: Displacement of [3H]Raclopride from recombinant human D2L receptor expressed in Flp-In CHO cell membranes assessed as co-operativity factor after 2 to 3 hrs by microbeta counting method; outline: as §2
[8] = target: D(3) dopamine receptor (Homo sapiens) (UniProt P35462); test: Displacement of [3H]Raclopride from recombinant D3 receptor (unknown origin) expressed in Flp-In CHO cell membranes assessed as co-operativity factor after 2 to 3 hrs by microbeta counting method; outline: as §3
[9] = target: D(2) dopamine receptor (Homo sapiens) (UniProt P14416); test: Allosteric modulation of recombinant human D2L receptor expressed in Flp-In CHO cell membranes assessed as dissociation half life for [3H]Raclopride in presence of haloperidol after 2 to 3 hrs by microbeta counting method (reference value: 49.2 min); assay type: cell-based
Outline: (§4)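 Membranes from FlpIn CHO cells stably expressing hD2LR were incubated with 0.5 nM [3H]raclopride for 60 min in HEPES/NaCl/MgCl2/EGTA/EDTA buffer, pH 7.4, at 25 °C. Dissociation was then started by adding 10 µM haloperidol, with or without modulator. Bound radioactivity was collected by filtration and scintillation counting. Curves were fitted for koff, and t1/2 = 0.6931/koff.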

[10] = target: D(2) dopamine receptor (Homo sapiens) (UniProt P14416); test: Allosteric modulation of recombinant human D2L receptor expressed in Flp-In CHO cell membranes assessed as dissociation of [3H]Raclopride in presence of haloperidol after 2 to 3 hrs by microbeta counting method (reference value: 0.014 +/- 0.001 /min); assay type: cell-based; outline: as §4
[11] = target: D(2) dopamine receptor (Homo sapiens) (UniProt P14416); test: Allosteric modulation of recombinant human D2L receptor expressed in Flp-In CHO cell membranes assessed as dissociation of [3H]Raclopride at 100 uM in presence of haloperidol after 2 to 3 hrs by microbeta counting method (reference value: 0.02 +/- 0.004 /min); assay type: cell-based; outline: as §4
[12] = target: D(2) dopamine receptor (Homo sapiens) (UniProt P14416); test: Allosteric modulation of recombinant human D2L receptor expressed in Flp-In CHO cell membranes assessed as dissociation half life for [3H]Raclopride at 100 uM in presence of haloperidol after 2 to 3 hrs by microbeta counting method (reference value: 34.2 min); assay type: cell-based; outline: as §4

Structure (SMILES) | Kb [1] [µM] | pKb [1] | Kb [2] [µM] | pKb [2] | Kb [3] [µM] | pKb [3] | log(activity) [4] | Activity [5] | log(activity) [5] | Activity [4] | inhibition [6] | Activity [7] | log(activity) [7] | Activity [8] | log(activity) [8] | T1/2 [9] [min] | K [10] [min⁻¹] | K [11] [min⁻¹] | T1/2 [12] [min] | Selectivity ratio (Homo sapiens)
CCN(CC)c1nc(CCCCN2CCOCC2)nc2sc3c(c12)CCCC3 | 1.77 | 5.8 | 16 | 4.79 | 10 | 4.99 | 1.07 |  |  |  |  |  |  |  |  |  |  |  |  | 1.6
CCN(CC)c1nc(CN2CCOCC2)nc2sccc12 | 3.13 | 5.5 | 1.3 | 5.89 | 11 | 4.95 | -0.62 | 0.08 | -1.1 | 0.24 |  |  |  |  |  |  |  |  |  | 0.1
FC(F)(F)c1cccc(Nc2nc(CN3CCOCC3)nc3scc(-c4ccccc4)c23)c1 |  |  | 48.6 | 4.31 |  |  |  |  |  |  | inactive | 0.13 | -0.88 |  |  |  |  |  |  | 
CNc1nc(CN2CCOCC2)nc2sc3c(c12)CCCC3 |  |  | 53 | 4.28 |  |  |  |  |  |  | inactive |  |  |  |  |  |  |  |  | 
CCN(CC)c1nc(CCCCN2CCOCC2)nc2sccc12 | 1.3 | 5.89 | 3 | 5.51 | 0.9 | 6.06 | -0.82 | 0.05 | -1.34 | 0.15 |  |  |  |  |  |  |  |  |  | 3.5
CCN(CC)c1nc(CC2CCOCC2)nc2sc3c(c12)CCCC3 |  |  | 35 | 4.45 |  |  |  |  |  |  | inactive |  |  |  |  |  |  |  |  | 
CCN(CC)c1nc(CN2CCOCC2)nc2sc3c(c12)CCCC3 | 0.662 | 6.18 | 6 | 5.22 |  | 3.85 | -1.1 | 0.68 | -0.17 | 0.08 |  | 0.23 | -0.64 |  |  | 18.2 | 0.038 |  |  | 23

The next lines start with results.

Kb [1] [µM] | pKb [1] | Kb [2] [µM] | pKb [2] | Kb [3] [µM] | pKb [3] | log(activity) [4] | Activity [5] | log(activity) [5] | Activity [4] | inhibition [6] | Activity [7] | log(activity) [7] | Activity [8] | log(activity) [8] | T1/2 [9] [min] | K [10] [min⁻¹] | K [11] [min⁻¹] | T1/2 [12] [min] | Structure (SMILES) | Selectivity ratio (Homo sapiens)
 |  | 50 | 4.3 |  |  |  |  |  |  | inactive |  |  |  |  |  |  |  |  | FC(F)(F)c1cccc(Nc2nc(CN3CCOCC3)nc3sc(Cc4ccccc4)cc23)c1 | 
25.4 | 4.6 | 31 | 4.51 | 0.2 | 6.65 | -1.02 |  | 0 | 0.1 |  | 0.39 | -0.41 | 0.06 | -0.39 |  |  |  |  | FC(F)(F)c1cccc(Nc2ncnc3sc4c(c23)CCCC4)c1 | 140
 |  | 45 | 4.35 |  |  |  |  |  |  | inactive |  |  |  |  |  |  |  |  | FC(F)(F)c1cccc(Nc2nc(CN3CCOCC3)nc3sc(-c4ccccc4)cc23)c1 | 
0.622 | 6.22 | 100 | 3.99 | 52 | 4.28 | -0.63 | 0.13 | -0.89 | 0.23 |  | 0.39 | -0.41 | 0.37 | -0.44 |  |  |  |  | FC(F)(F)c1cccc(Nc2nc(CC3CCOCC3)nc3sc4c(c23)CCCC4)c1 | 2
0.611 | 6.21 | 3.31 | 5.48 |  | 3.97 | -1.5 | 0.19 | -0.72 | 0.03 |  | 0.09 | -1.03 | 0.2 | -0.69 |  |  |  |  | FC(F)(F)c1cccc(Nc2nc(CCCCN3CCOCC3)nc3sc4c(c23)CCCC4)c1 | 0.03
 |  |  | 3.59 |  |  |  |  |  |  | inactive |  |  |  |  |  |  |  |  | Cc1sc2nc(CN3CCOCC3)nc(Nc3cccc(C(F)(F)F)c3)c2c1C | 
 |  |  | 3.98 |  |  |  |  |  |  | inactive |  |  |  |  |  |  |  |  | FC(F)(F)c1cccc(Nc2nc(CN3CCOCC3)nc3sc4c(c23)CCCCCC4)c1 | 
3.87 | 5.41 | 16.6 | 4.78 | 0.3 | 6.54 | -0.55 |  | 0 | 0.28 |  |  |  | 0.39 | -0.4 |  |  | 0.038 | 18.1 | FC(F)(F)c1cccc(Nc2nc(CN3CCOCC3)nc3sc4c(c23)CCCC4)c1 | 57
 |  | 37 | 4.43 |  |  |  |  |  |  | inactive |  |  |  |  |  |  |  |  | FC(F)(F)c1cccc(Nc2nc(CN3CCOCC3)nc3sc4c(c23)CCCCC4)c1 | 

Source: ChEMBL document CHEMBL4308833, “A Thieno[2,3- d]pyrimidine Scaffold Is a Novel Negative Allosteric Modulator of the Dopamine D2 Receptor” (J Med Chem, 2018)
